Calls of active or inactive are those of the source. The rule behind the calls is not given here.
How the values were obtained:
[1] = Downregulation of FOXM1 expression in human MDA-MB-231 cells at 40 uM after 48 hrs by Western blot analysis relative to control; format: functional
How it was run: (§1)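 MDA-MB-231 cells (RPMI, 10% FBS, 37 °C, 5% CO2) were treated in 6-well plates and lysed in RIPA buffer for 30 min after ice-cold PBS washes. Protein was quantified by Bradford and equal amounts run on 10% SDS-PAGE, then transferred to nitrocellulose and blocked in 10% milk/TBST for 45 min. Primary antibody was used at 1:1000 at 4 °C overnight, secondary for 45 min at RT, with chemiluminescent detection.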

[2] = target: T1, Forkhead box protein M1 (Homo sapiens) (UniProt Q08050); test: Inhibition of FOXM1 transcriptional activity in human MDA-MB-231 cells at 40 uM after 12 hrs by luciferase reporter gene assay; format: cell-based
T1 sequence (whole entry): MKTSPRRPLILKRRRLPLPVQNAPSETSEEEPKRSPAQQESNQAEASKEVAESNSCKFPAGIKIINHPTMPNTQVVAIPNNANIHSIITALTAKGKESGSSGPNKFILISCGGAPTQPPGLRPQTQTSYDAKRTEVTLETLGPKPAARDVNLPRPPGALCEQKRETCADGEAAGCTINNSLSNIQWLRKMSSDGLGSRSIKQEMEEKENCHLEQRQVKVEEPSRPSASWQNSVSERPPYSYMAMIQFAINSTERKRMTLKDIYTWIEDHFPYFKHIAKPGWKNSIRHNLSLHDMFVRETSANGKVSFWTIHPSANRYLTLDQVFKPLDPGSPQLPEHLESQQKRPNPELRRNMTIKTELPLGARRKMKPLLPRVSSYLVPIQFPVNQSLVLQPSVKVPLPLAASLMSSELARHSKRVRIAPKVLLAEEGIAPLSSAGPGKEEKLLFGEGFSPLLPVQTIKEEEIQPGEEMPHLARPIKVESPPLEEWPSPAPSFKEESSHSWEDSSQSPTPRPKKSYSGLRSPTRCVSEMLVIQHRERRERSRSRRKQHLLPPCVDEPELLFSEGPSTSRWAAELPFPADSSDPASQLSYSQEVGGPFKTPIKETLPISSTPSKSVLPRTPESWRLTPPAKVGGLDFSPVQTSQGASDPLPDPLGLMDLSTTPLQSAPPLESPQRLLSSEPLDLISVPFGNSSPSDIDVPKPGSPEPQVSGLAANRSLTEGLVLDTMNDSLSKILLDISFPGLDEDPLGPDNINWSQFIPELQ
How it was run: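 MDA-MB-231 cells were transiently transfected with equal amounts of 6x-FOXM1 firefly luciferase reporter and empty pGL4.10 backbone. After 24 h, cells were drug-treated for 12 h, PBS-washed and lysed in reporter lysis buffer. Firefly luciferase activity was read on equal total protein per lysate, in triplicate, with significance by one-way ANOVA.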

MDA-MB-231 [3] = test: Downregulation of SP1 expression in human MDA-MB-231 cells at 80 uM after 24 hrs by Western blot analysis; format: functional, cell-based; how it was run: as §1
Forkhead box protein M1 = target: T2, Forkhead box protein M1 (Homo sapiens, UniProt Q08050); test: Binding affinity to recombinant FOXM1 DBD (unknown origin) expressed in Escherichia coli BL21 (DE3) assessed as disruption of FOXM1-DNA complex preincubated for 1.5 hrs followed by DNA addition measured after 20 mins by EMSA
T2 sequence (Q08050 whole entry): T1 sequence (whole entry)

MDA-MB-231 [4] = test: Effect on SP1 expression in human MDA-MB-231 cells at 80 uM after 24 hrs by Western blot analysis; format: functional, cell-based; how it was run: as §1

Work on COC(=O)c1ccc(COc2ccc(/C=C3\SC(=O)NC3=O)cc2[N+](=O)[O-])cc1 yielded an inhibition at 40 µM [1] of 80%.

In the case of Cc1c(C)c2c(c(C)c1O)CCC(C)(COc1ccc(CC3SC(=O)NC3=O)cc1)O2 (stereo unspecified) [TROGLITAZONE], the inhibition [2] is reported as “Active”, the inhibition (MDA-MB-231 [3]) is reported as “Active” and the IC50 (Forkhead box protein M1) is reported as 122 µM. For the same molecule, the Ki (Forkhead box protein M1) was 0.052 µM and the inhibition at 40 µM [1] was 80%.

COc1cc(/C=C2\SC(=O)NC2=O)ccc1OCc1ccc([N+](=O)[O-])cc1 gave an inhibition at 40 µM [1] of 80%.

For O=C1NC(=O)/C(=C/c2ccc(OCc3ccc(C(F)(F)F)cc3)cc2)S1, the inhibition at 40 µM [1] was > 90%.

Molecule COC(=O)c1ccc(COc2ccc(/C=C3\SC(=O)NC3=O)cc2OC)cc1 has an inhibition at 40 µM [1] of 80%.

O=C1NC(=O)/C(=C/c2ccc(OCc3ccc([N+](=O)[O-])cc3)cc2)S1 showed an inhibition at 40 µM [1] of 80%.

For COc1cc(/C=C2\SC(=O)NC2=O)ccc1OCc1ccc(C(F)(F)F)cc1, the Activity (MDA-MB-231 [4]) was “inactive” and the inhibition at 40 µM [1] was > 90%.

Nc1c(C(=O)Nc2ccc(F)cc2)sc2nc(-c3cccs3)cc(C(F)(F)F)c12 showed an inhibition at 40 µM [1] of 80%.

In the case of COc1ccc(/C=C2\SC(=O)NC2=O)cc1OCc1ccc([N+](=O)[O-])cc1, the inhibition at 40 µM [1] is reported as > 90%.

For O=C1NC(=O)/C(=C/c2ccc(OCc3ccc([N+](=O)[O-])cc3)c([N+](=O)[O-])c2)S1, the inhibition at 40 µM [1] was 80%.

Work on COc1ccc(/C=C2\SC(=O)NC2=O)cc1OCc1ccc(C(F)(F)F)cc1 yielded an inhibition at 40 µM [1] of 80%.

From ChEMBL document CHEMBL4732066, “SP1-independent inhibition of FOXM1 by modified thiazolidinediones” (Eur J Med Chem, 2021)
